Results reported in article PMC4091685 (Cancer chemotherapy and pharmacology, 2014).
Like-named read-outs stand apart in the source and are kept apart here.

Experiments:
[1] = tested on: MV4–11 human AML cell line; test: In vitro cytotoxic activity, Alamar Blue viability assay; format: cell-based
[2] = tested on: AML patient cells (bulk, CD34+, CD34+CD38−, CD34+CD38+); test: Apoptosis; format: cell-based; details: Homo sapiens, 24 h
Summary of the method: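 Fresh peripheral blood came from AML patients with blasts of 95% or higher. Mononuclear cells were isolated on Ficoll-Hypaque and cultured in RPMI 1640 with 10% heat-inactivated FCS, 2mM glutamine and penicillin/streptomycin, on murine MS-5 stromal cells. Cells were stained for CD45, CD34, CD38 and annexin V Cy5, with leukemic cells gated as CD45+. Flow cytometry gave % annexin V+ cells, and EC50 was derived across test compound concentrations. Representative of two patients' samples.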

[3] = tested on: AML patient cells (bulk, CD34+, CD34+CD38−, CD34+CD38+); test: Viable cell count in AML patients' samples, flow cytometry; format: cell-based; details: Homo sapiens, 24 h
Summary of the method: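 AML patient peripheral blood (blasts 95% or higher) was Ficoll-Hypaque purified and cultured in RPMI 1640 with 10% heat-inactivated FCS, 2mM glutamine and penicillin/streptomycin, cocultured with murine MS-5 stromal cells. Leukemic cells were gated CD45+ and subdivided by CD34/CD38. Viable counts came from CountBright beads on annexin V/7-AAD-negative events by flow cytometry. EC50 was derived across test compound concentrations. Representative of two patients' samples.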

[4] = MTD following a single i.v. injection in rats; details: Sprague Dawley, rat, in vivo, iv
[5] = tested on: Sprague-Dawley rats; details: rat, in vivo, iv
[6] = rat, in vivo
[7] = beagle, dog, in vivo
[8] = in vivo; details: rat
[9] = 7-day repeat dose i.v. rat toxicology comparison study; details: both, Sprague-Dawley, rat, in vivo, iv
[10] = tested on: Sprague-Dawley rats; test: as above; details: MRx102 3.0 mg/kg/day or triptolide 0.3 mg/kg/day i.v.
[11] = female, Sprague Dawley, iv, 0.05 mg/kg/day
[12] = female, Sprague Dawley, iv, 0.15 mg/kg/day
[13] = female, Sprague-Dawley, iv, 3 mg/kg/day
[14] = male, Sprague Dawley, iv, 0.05 mg/kg/day
[15] = male, Sprague Dawley, iv, 0.15 mg/kg/day
[16] = male, Sprague Dawley, iv, 0.3 mg/kg/day
[17] = male, Sprague Dawley, iv, 0.5 mg/kg/day
[18] = male, Sprague Dawley, iv, 1.5 mg/kg/day
[19] = male, Sprague Dawley, iv, 3 mg/kg/day
[20] = male, Sprague-Dawley, iv, 1.5 mg/kg/day
[21] = male, Sprague-Dawley, iv, 3 mg/kg/day
[22] = female, Sprague Dawley, iv, 0.3 mg/kg/day

For `CC(C)[C@]12O[C@H]1[C@@H]1O[C@]13[C@]1(O[C@H]1C[C@H]1C4=C(CC[C@@]13C)C(=O)OC4)[C@@H]2O` [Triptolide], the IC50 ([1]; MV4-11, 24 h) was 24.1 nM, the IC50 ([1]; MV4-11, 48 h) was 7.29 nM and the IC50 ([1]; MV4-11, 72 h) was 5.6 nM. It also gave an EC50 ([2]; read-out: EC50 - Annexin V +, 24 h, + MS-5, Bulk) of 2.34 nM, an EC50 ([2]; read-out: EC50 - Annexin V +, 24 h, + MS-5, CD34+) of 2.35 nM and an EC50 ([2]; read-out: EC50 - Annexin V +, 24 h, + MS-5, CD34+38+) of 2.3 nM. For the same compound, the EC50 ([2]; read-out: EC50 - Annexin V +, 24 h, + MS-5, CD34+38−) was 2.37 nM, the EC50 ([2]; read-out: EC50 - Annexin V +, 24 h, Alone, Bulk) was 2.13 nM and the EC50 ([2]; read-out: EC50 - Annexin V +, 24 h, Alone, CD34+) was 2.13 nM. For the same compound, the EC50 ([2]; read-out: EC50 - Annexin V +, 24 h, Alone, CD34+38+) was 2.09 nM, the EC50 ([2]; read-out: EC50 - Annexin V +, 24 h, Alone, CD34+38−) was 2.14 nM and the EC50 ([3]; read-out: EC50 -Cell Count, 24 h, + MS-5, Bulk) was 2.33 nM. The EC50 ([3]; read-out: EC50 -Cell Count, 24 h, + MS-5, CD34+) was 2.38 nM, the EC50 ([3]; read-out: EC50 -Cell Count, 24 h, + MS-5, CD34+38+) was 2.62 nM and the EC50 ([3]; read-out: EC50 -Cell Count, 24 h, + MS-5, CD34+38−) was 2.3 nM. It also gave an EC50 ([3]; read-out: EC50 -Cell Count, 24 h, Alone, Bulk) of 2.19 nM, an EC50 ([3]; read-out: EC50 -Cell Count, 24 h, Alone, CD34+) of 2.15 nM and an EC50 ([3]; read-out: EC50 -Cell Count, 24 h, Alone, CD34+38+) of 2.13 nM. It also gave an EC50 ([3]; read-out: EC50 -Cell Count, 24 h, Alone, CD34+38−) of 2.13 nM, an MTD ([4]; female) of 0.317 mg/kg and an MTD ([4]; male) of 0.63 mg/kg. The “histopathology, females” value [5] was “no microscopic effect”, the “histopathology, males” value [5] was “intraluminal cellular debris in the epididymis” and the reticulocytes [5] was “decreased reticulocytes”. The “T1/2,e of triptolide after MRx102 injection relative to after triptolide” value ([6]; Sprague-Dawley) was “over 7 fold”, the “T1/2,e range” value ([6]; Sprague-Dawley) was 51 to 222 min and the “AUC0-inf Median” value ([6]; both, Sprague Dawley, iv) was 29.69 ng·h/mL. For the same compound, the “Cmax Median” value ([6]; both, Sprague Dawley, iv) was 23.8 ng/mL, the “Cmax range” value ([6]; both, Sprague Dawley, iv) was 7.83 to 41.1 ng/mL and the “T1/2,e Median” value ([6]; both, Sprague Dawley, iv) was 1.6 h. The “T1/2,e range” value ([6]; both, Sprague Dawley, iv) was 51 to 786 min, the AUC0-inf [6, 11] was 8.14 ng·h/mL and the Cl [6, 11] was 6.1 L/h. For the same compound, the Cmax [6, 11] was 11.0 ng/mL, the Vz [6, 11] was 2.2 L and the AUC0-inf [6, 12] was 36.82 ng·h/mL. The Cl [6, 12] was 4.1 L/h, the Cmax [6, 12] was 48.6 ng/mL and the Vz [6, 12] was 1.3 L. The Cmax range ([6]; female, Sprague-Dawley, iv, 3 mg/kg) was 11.8 to 41.1 ng/mL, the Cmax [6, 13] was 41.1 ng/mL and the Tmax [6, 13] was 60 min. The “T1/2,e” value [6, 14] was 10.2 min, the Vz [6, 14] was 0.2 L and the AUC0-inf [6, 15] was 37.95 ng·h/mL. For the same compound, the C0 [6, 15] was 130 ng/mL, the Cl [6, 15] was 4.0 L/h and the Cmax [6, 15] was 49.7 ng/mL. The “T1/2,e” value [6, 15] was 12.6 min, the Vz [6, 15] was 1.2 L and the AUC0-inf [6, 16] was 75.92 ng·h/mL. For the same compound, the C0 [6, 16] was 273 ng/mL, the Cl [6, 16] was 4.0 L/h and the “T1/2,e” value [6, 16] was 14.4 min. For the same compound, the AUC0-inf [6, 17] was 15.97 ng·h/mL, the “T1/2,e” value [6, 17] was 51 min and the AUC0-inf [6, 18] was 164.8 ng·h/mL. The Cmax [6, 18] was 9.17 ng/mL, the “T1/2,e” value [6, 18] was 786 min and the Tmax [6, 18] was 30 min. For the same compound, the AUC0-inf [6, 19] was 66.12 ng·h/mL, the Cmax [6, 19] was 16.0 ng/mL and the “T1/2,e” value [6, 19] was 222 min. The AUC0-inf [6, 20] was 12.66 ng·h/mL, the Cmax [6, 20] was 7.83 ng/mL and the “T1/2,e” value [6, 20] was 66 min. It also gave a Cmax range ([6]; male, Sprague-Dawley, iv, 3 mg/kg) of 7.83 to 32.5 ng/mL, an AUC0-inf [6, 21] of 269.69 ng·h/mL and a Cmax [6, 21] of 17.7 ng/mL. The “T1/2,e” value [6, 21] was 84 min, the accumulation index [6] was “less than unity” and the “AUC0–24hr Median” value ([7]; iv) was 34.83 ng·h/mL. The “AUC0–24hr Range” value ([7]; iv) was 1.50 to 212.0 ng·h/mL, the “Cmax Median” value ([7]; iv) was 3.44 ng/mL and the “Cmax range” value ([7]; iv) was 2.0 to 49.0 ng/mL. The Cmax range ([7]; female) was 2.0 to 21.1 ng/mL, the Cmax range ([7]; male) was 2.22 to 49.0 ng/mL and the “AUC0–24hr” value ([7]; male, iv, 0.1 mg/kg/day) was 25.53 ng·h/mL. For the same compound, the Cmax ([7]; male, iv, 0.1 mg/kg/day) was 2.22 ng/mL, the Tmax ([7]; male, iv, 0.1 mg/kg/day) was 2 h and the clearance ([8]; Sprague-Dawley, Cl range) was 15.5 to 102 mL/min. The Vd ([8]; Sprague-Dawley, Vz range) was 0.2 to 2.2 L, the AUC0-inf ([8]; both, Sprague Dawley, iv, AUC0-inf Median) was 51.4 ng·h/mL and the Cmax ([8]; both, Sprague Dawley, iv, Cmax Median) was 59 ng/mL. It also gave a Cmax ([8]; both, Sprague Dawley, iv, Cmax Range) of 11 to 189 ng/mL, a half-life ([8]; both, Sprague Dawley, iv, T1/2,e Median) of 13.2 min and a half-life ([8]; both, Sprague Dawley, iv, T1/2,e Range) of 9 to 23.4 min. The Tmax [8, 11] was 15 min, the AUC0-inf ([8]; female, Sprague Dawley, iv, 0.05 mg/kg/day, AUC0-inf) was 12.5 ng·h/mL and the clearance ([8]; female, Sprague Dawley, iv, 0.05 mg/kg/day, Cl) was 66.7 mL/min. The Cmax ([8]; female, Sprague Dawley, iv, 0.05 mg/kg/day, Cmax) was 15.4 ng/mL, the half-life ([8]; female, Sprague Dawley, iv, 0.05 mg/kg/day, T1/2,e) was 15 min and the Vd ([8]; female, Sprague Dawley, iv, 0.05 mg/kg/day, Vz) was 1.4 L. It also gave a Tmax [8, 12] of 15 min, an AUC0-inf ([8]; female, Sprague Dawley, iv, 0.15 mg/kg/day, AUC0-inf) of 72.1 ng·h/mL and a clearance ([8]; female, Sprague Dawley, iv, 0.15 mg/kg/day, Cl) of 35 mL/min. It also gave a Cmax ([8]; female, Sprague Dawley, iv, 0.15 mg/kg/day, Cmax) of 74.6 ng/mL, a half-life ([8]; female, Sprague Dawley, iv, 0.15 mg/kg/day, T1/2,e) of 19.8 min and a Vd ([8]; female, Sprague Dawley, iv, 0.15 mg/kg/day, Vz) of 1 L. It also gave a Tmax [8, 22] of 15 min, an AUC0-inf ([8]; female, Sprague Dawley, iv, 0.3 mg/kg/day, AUC0-inf) of 162 ng·h/mL and a C0 [8, 22] of 436 ng/mL. It also gave a clearance ([8]; female, Sprague Dawley, iv, 0.3 mg/kg/day, Cl) of 31.7 mL/min, a Cmax ([8]; female, Sprague Dawley, iv, 0.3 mg/kg/day, Cmax) of 189 ng/mL and a half-life ([8]; female, Sprague Dawley, iv, 0.3 mg/kg/day, T1/2,e) of 23.4 min. The Vd ([8]; female, Sprague Dawley, iv, 0.3 mg/kg/day, Vz) was 1 L, the Cmax ([8]; female, Sprague-Dawley, iv, 0.3 mg/kg, Cmax range) was 11 to 189 ng/mL and the Tmax [8, 14] was 15 min. For the same compound, the half-life ([8]; male, Sprague Dawley, iv, 0.05 mg/kg/day, T1/2,e) was 9 min, the Tmax [8, 15] was 15 min and the C0 [8, 15] was 234 ng/mL. It also gave a clearance ([8]; male, Sprague Dawley, iv, 0.15 mg/kg/day, Cl) of 48.3 mL/min, a Cmax ([8]; male, Sprague Dawley, iv, 0.15 mg/kg/day, Cmax) of 59 ng/mL and a half-life ([8]; male, Sprague Dawley, iv, 0.15 mg/kg/day, T1/2,e) of 11.4 min. For the same compound, the Vd ([8]; male, Sprague Dawley, iv, 0.15 mg/kg/day, Vz) was 0.8 L, the Tmax [8, 16] was 15 min and the AUC0-inf ([8]; male, Sprague Dawley, iv, 0.3 mg/kg/day, AUC0-inf) was 101 ng·h/mL. For the same compound, the C0 [8, 16] was 383 ng/mL, the clearance ([8]; male, Sprague Dawley, iv, 0.3 mg/kg/day, Cl) was 50 mL/min and the Cmax ([8]; male, Sprague Dawley, iv, 0.3 mg/kg/day, Cmax) was 130 ng/mL. For the same compound, the half-life ([8]; male, Sprague Dawley, iv, 0.3 mg/kg/day, T1/2,e) was 10.8 min, the Vd ([8]; male, Sprague Dawley, iv, 0.3 mg/kg/day, Vz) was 0.8 L and the Cmax ([8]; male, Sprague-Dawley, iv, 0.3 mg/kg, Cmax range) was 18.2 to 130 ng/mL. For the same compound, the NOAEL at 7 days [9] was 0.05 to 0.15 mg/kg and the “survival of high-dose females” value [10] was “euthanized prior to Day 7”.
